Measured values published in ChEMBL document CHEMBL1154069, “Active site directed docking studies: synthesis and pharmacological evaluation of cis-2,6-dimethyl piperidine sulfonamides as inhibitors of acetylcholinesterase” (Eur J Med Chem, 2009).
Active and inactive are the calls of the source. The rule behind the calls is not given here.

Key:
Rattus norvegicus [1] = assay: Antiamnesic activity against scopolamine-induced memory loss in rat assessed as basal latency to reach shock free zone 3 at 0.1 mg/kg, ip; assay type: functional; conditions: route intraperitoneal
Rattus norvegicus [2] = assay: Antiamnesic activity against scopolamine-induced memory loss in rat assessed as basal latency to reach shock free zone 1 at 0.1 mg/kg, ip; assay type: functional; conditions: route intraperitoneal
Rattus norvegicus [3] = assay: Antiamnesic effect against scopolamine-induced memory loss in rat assessed as basal latency to reach shock free zone 2 at 0.1 mg/kg, ip; assay type: functional; conditions: route intraperitoneal
Acetylcholinesterase [4] = target: Acetylcholinesterase (Electrophorus electricus, UniProt O42275); assay: Inhibition of electric eel AChE by Ellman's method
Acetylcholinesterase (Electrophorus electricus, UniProt O42275), sequence (O42275 whole entry): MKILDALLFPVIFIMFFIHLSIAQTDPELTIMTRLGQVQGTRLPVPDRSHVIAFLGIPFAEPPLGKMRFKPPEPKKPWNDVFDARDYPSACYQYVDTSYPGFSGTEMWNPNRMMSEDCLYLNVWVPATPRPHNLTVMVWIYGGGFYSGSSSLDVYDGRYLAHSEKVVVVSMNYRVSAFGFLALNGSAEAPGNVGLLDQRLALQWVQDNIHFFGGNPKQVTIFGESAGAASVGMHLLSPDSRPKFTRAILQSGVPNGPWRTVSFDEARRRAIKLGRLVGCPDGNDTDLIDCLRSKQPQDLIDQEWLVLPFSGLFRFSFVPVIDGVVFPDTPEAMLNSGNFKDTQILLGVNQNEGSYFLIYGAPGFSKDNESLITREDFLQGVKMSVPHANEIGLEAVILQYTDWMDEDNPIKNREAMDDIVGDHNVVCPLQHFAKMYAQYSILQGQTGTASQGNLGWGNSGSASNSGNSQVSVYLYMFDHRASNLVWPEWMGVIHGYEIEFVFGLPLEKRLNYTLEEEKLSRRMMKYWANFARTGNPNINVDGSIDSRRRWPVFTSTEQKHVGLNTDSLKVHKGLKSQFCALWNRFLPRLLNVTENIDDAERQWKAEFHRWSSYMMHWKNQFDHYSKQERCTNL
In short: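 Commercial electric eel enzyme assayed like rat brain AChE: inhibitor, buffer and DTNB preincubated 10 min, acetylthiocholine iodide added, A412 followed each minute over 10 min at 37 °C. Percentage inhibition versus uninhibited activity at varied concentrations; duplicates averaged. Neostigmine reference 25–500 nM.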

Rattus norvegicus [5] = assay: Antiamnesic activity against scopolamine-induced memory loss in rat assessed as reversal of number of mistakes made in 15 min at 0.1 mg/kg, ip; assay type: functional, organism-based; set-up: dose 0.1 mg/kg
Acetylcholinesterase [6] = target: Acetylcholinesterase (Homo sapiens, UniProt P22303); assay: Inhibition of human serum AChE by Ellman's assay
Acetylcholinesterase (Homo sapiens, UniProt P22303), sequence (P22303 whole entry): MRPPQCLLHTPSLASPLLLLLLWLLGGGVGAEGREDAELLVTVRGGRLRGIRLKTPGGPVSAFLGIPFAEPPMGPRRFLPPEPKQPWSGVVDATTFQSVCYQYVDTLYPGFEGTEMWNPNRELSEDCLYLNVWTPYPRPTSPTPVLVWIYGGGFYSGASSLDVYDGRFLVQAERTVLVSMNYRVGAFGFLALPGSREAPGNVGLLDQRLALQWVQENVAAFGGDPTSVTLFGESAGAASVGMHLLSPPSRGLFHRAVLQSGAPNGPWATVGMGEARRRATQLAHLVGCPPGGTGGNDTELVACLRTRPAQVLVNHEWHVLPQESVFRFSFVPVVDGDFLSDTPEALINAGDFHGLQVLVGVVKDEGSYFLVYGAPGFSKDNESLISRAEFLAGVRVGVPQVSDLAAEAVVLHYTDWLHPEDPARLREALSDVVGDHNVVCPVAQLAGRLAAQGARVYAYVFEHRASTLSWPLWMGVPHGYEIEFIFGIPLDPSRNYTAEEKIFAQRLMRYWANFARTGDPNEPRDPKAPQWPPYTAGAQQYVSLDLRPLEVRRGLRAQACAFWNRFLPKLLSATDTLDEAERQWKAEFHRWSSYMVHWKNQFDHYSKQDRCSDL

Acetylcholinesterase [7] = target: T1, Acetylcholinesterase (Rattus norvegicus, UniProt P37136); assay: Inhibition of Wistar rat brain homogenate AChE by Ellman's assay
T1 sequence (P37136 whole entry): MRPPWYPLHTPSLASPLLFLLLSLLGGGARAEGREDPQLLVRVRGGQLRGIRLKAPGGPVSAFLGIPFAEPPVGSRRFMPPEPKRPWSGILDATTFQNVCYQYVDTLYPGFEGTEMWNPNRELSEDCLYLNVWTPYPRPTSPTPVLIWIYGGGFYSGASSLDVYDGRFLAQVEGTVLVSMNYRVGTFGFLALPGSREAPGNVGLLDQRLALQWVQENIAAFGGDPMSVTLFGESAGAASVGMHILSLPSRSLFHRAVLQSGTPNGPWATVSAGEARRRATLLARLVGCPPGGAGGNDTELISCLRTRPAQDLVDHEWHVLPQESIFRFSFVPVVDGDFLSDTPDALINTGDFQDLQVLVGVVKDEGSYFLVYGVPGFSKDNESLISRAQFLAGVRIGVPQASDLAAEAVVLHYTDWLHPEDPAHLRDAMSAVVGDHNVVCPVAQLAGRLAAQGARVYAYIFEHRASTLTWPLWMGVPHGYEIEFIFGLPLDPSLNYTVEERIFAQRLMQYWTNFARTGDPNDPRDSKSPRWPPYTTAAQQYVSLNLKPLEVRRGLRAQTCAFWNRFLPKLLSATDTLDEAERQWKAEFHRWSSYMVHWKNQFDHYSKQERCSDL
In short: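 Enzyme from Wistar rat brain homogenised 5 min in 0.1 M KH2PO4 pH 8; protein by Lowry (BSA standard). Inhibitor preincubated 10 min with enzyme, buffer and DTNB before adding acetylthiocholine iodide (fresh, pH 7 phosphate). A412 read every 1 min for 10 min at 37 °C. Activity as percentage of uninhibited enzyme; duplicates, means reported.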

Rattus norvegicus [8] = assay: Antiamnesic activity against scopolamine-induced acquisition memory loss in rat assessed as times of step-down at 0.1 mg/kg, ip by step-down passive avoidance test; assay type: functional; conditions: route intraperitoneal

SMILES: C[C@@H]1CCC[C@H](C)N1S(C)(=O)=O
- Activity (Rattus norvegicus [1]): 0.7 s
- Activity (Rattus norvegicus [2]): 20 s
- Activity (Rattus norvegicus [3]): 4 s
- IC50 (Acetylcholinesterase [4]): 90 nM
- Activity (Rattus norvegicus [5]): Active
- IC50 (Acetylcholinesterase [6]): 75 nM
- IC50 (Acetylcholinesterase [7]): 85 nM
- Activity (Rattus norvegicus [8]): 2 times

SMILES: C[C@@H]1CCC[C@H](C)N1S(=O)(=O)c1ccc([N+](=O)[O-])cc1
- Activity (Rattus norvegicus [1]): 7 s
- Activity (Rattus norvegicus [2]): 34 s
- Activity (Rattus norvegicus [3]): 9 s
- IC50 (Acetylcholinesterase [4]): 1210 nM
- IC50 (Acetylcholinesterase [6]): 1150 nM
- IC50 (Acetylcholinesterase [7]): 1200 nM
- Activity (Rattus norvegicus [8]): 3 times

SMILES: C[C@@H]1CCC[C@H](C)N1S(=O)(=O)c1ccccc1
- Activity (Rattus norvegicus [1]): 4 s
- Activity (Rattus norvegicus [2]): 26 s
- Activity (Rattus norvegicus [3]): 7 s
- IC50 (Acetylcholinesterase [4]): 388 nM
- IC50 (Acetylcholinesterase [6]): 392 nM
- IC50 (Acetylcholinesterase [7]): 362 nM
- Activity (Rattus norvegicus [8]): 4 times

SMILES: C[C@@H]1CCC[C@H](C)N1S(=O)(=O)c1ccc(Cl)cc1
- Activity (Rattus norvegicus [1]): 5 s
- Activity (Rattus norvegicus [2]): 25 s
- Activity (Rattus norvegicus [3]): 8 s
- IC50 (Acetylcholinesterase [4]): 312 nM
- IC50 (Acetylcholinesterase [6]): 318 nM
- IC50 (Acetylcholinesterase [7]): 325 nM
- Activity (Rattus norvegicus [8]): 3 times

SMILES: Cc1ccc(S(=O)(=O)N2[C@H](C)CCC[C@@H]2C)cc1
- Activity (Rattus norvegicus [1]): 5 s
- Activity (Rattus norvegicus [2]): 27 s
- Activity (Rattus norvegicus [3]): 8 s
- IC50 (Acetylcholinesterase [4]): 365 nM
- IC50 (Acetylcholinesterase [6]): 368 nM
- IC50 (Acetylcholinesterase [7]): 362 nM
- Activity (Rattus norvegicus [8]): 4 times

SMILES: C[C@@H]1CCC[C@H](C)N1S(=O)(=O)c1cc(Cl)ccc1Cl
- Activity (Rattus norvegicus [1]): 0.8 s
- Activity (Rattus norvegicus [2]): 16 s
- Activity (Rattus norvegicus [3]): 4 s
- IC50 (Acetylcholinesterase [4]): 81 nM
- Activity (Rattus norvegicus [5]): Active
- IC50 (Acetylcholinesterase [6]): 90 nM
- IC50 (Acetylcholinesterase [7]): 75 nM
- Activity (Rattus norvegicus [8]): 2 times

SMILES: CN(C)C(=O)Oc1cccc([N+](C)(C)C)c1 [NEOSTIGMINE BROMIDE]
- IC50 (Acetylcholinesterase [4]): 53 nM
- IC50 (Acetylcholinesterase [7]): 40 nM

SMILES: C[C@@H]1CCC[C@H](C)N1S(=O)(=O)c1ccc(C(C)(C)C)cc1
- Activity (Rattus norvegicus [1]): 6 s
- Activity (Rattus norvegicus [2]): 28 s
- Activity (Rattus norvegicus [3]): 9 s
- IC50 (Acetylcholinesterase [4]): 450 nM
- IC50 (Acetylcholinesterase [6]): 458 nM
- IC50 (Acetylcholinesterase [7]): 463 nM
- Activity (Rattus norvegicus [8]): 4 times

SMILES: C[C@@H]1CCC[C@H](C)N1S(=O)(=O)c1cccc([N+](=O)[O-])c1
- Activity (Rattus norvegicus [1]): 4 s
- Activity (Rattus norvegicus [2]): 22 s
- Activity (Rattus norvegicus [3]): 6 s
- IC50 (Acetylcholinesterase [4]): 200 nM
- Activity (Rattus norvegicus [5]): Active
- IC50 (Acetylcholinesterase [6]): 192 nM
- IC50 (Acetylcholinesterase [7]): 186 nM
- Activity (Rattus norvegicus [8]): 4 times

SMILES: C[C@@H]1CCC[C@H](C)N1S(=O)(=O)c1ccccc1[N+](=O)[O-]
- Activity (Rattus norvegicus [1]): 0.9 s
- Activity (Rattus norvegicus [2]): 17 s
- Activity (Rattus norvegicus [3]): 5 s
- IC50 (Acetylcholinesterase [4]): 180 nM
- Activity (Rattus norvegicus [5]): Active
- IC50 (Acetylcholinesterase [6]): 185 nM
- IC50 (Acetylcholinesterase [7]): 195 nM
- Activity (Rattus norvegicus [8]): 2 times
